From ChEMBL document CHEMBL4513216, “Probing the Open Global Health Chemical Diversity Library for Multistage-Active Starting Points for Next-Generation Antimalarials” (ACS Infect Dis, 2020)

Experiment: Toxicity liver stage against HepG2, at 10uM
Type: cell-based
Set-up: test concentration 10 uM, cell line HepG2-A16-CD81EGFP
Details: human, HepG2-A16-CD81EGFP cells; read-out: INHIBITION
How it was run: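 Uninfected HepG2-A16-CD81EGFP cells, 3 × 10^3 per well, 1536-well, plated on prespotted compound at 10 μM final, parasite-free screening media added to match infected plates; puromycin 10 μM positive, DMSO 0.5% negative; run in parallel with 48 h PbLuc assay at 37 °C, 5% CO2; viability by CellTiter-Glo luminescence, normalized to controls.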

Row | SMILES | cytotoxicity at 10 µM [%]
1 | C[C@@H]1CN(S(=O)(=O)N2CCCC2)C[C@@]1(O)C1CC1 | -5.07
2 | Cc1n[nH]c(C)c1CNC(=O)N1CCCC(Cc2nccn2C)C1 (stereo not drawn) | -19.2
3 | CC(C)c1nc(C2CCCN(C(=O)c3ccc4[nH]nnc4c3)C2)no1 (stereo not drawn) | 7.34
4 | COC(=O)NCc1ccc(NC(=O)CC2=CCCCC2)cc1 | 2.97
5 | O=C(c1cccc(F)c1Cl)N(CCO)CC1CC1 | 0.684
6 | O=C(Nc1nncs1)N1CCC(CCO)CC1 | -2.48
7 | CCC1=N[C@@]2(CC[C@@H]3CN(S(=O)(=O)CC(C)C)C[C@@H]32)C(=O)N1CC1CC1 | 0.457
8 | CN(C)C1CCN(C(=O)c2n[nH]c3c2CCN(CC2CCC2)C3)CC1 | 3.48
9 | CCC(CO)NCc1ccc(-c2ccc(Br)cc2)o1 (stereo not drawn) | -5
10 | COCCn1ccc2c(C(=O)NC3CN4CCC3CC4)cccc21 (stereo not drawn) | -51.6
11 | Cc1ccc2oc(=O)n(CCC(=O)N3CCN(C)C(=O)C3)c2c1 | -15.6
12 | COc1ccc2c(c1)sc(=NC(=O)CSCC(=O)Nc1nccs1)n2C | -8.36
13 | CCN(CCn1cccn1)Cc1nc(-c2ccc(C)o2)oc1C | -4.7
14 | CCC(=O)N1Cc2nnc(C3CCOCC3)n2C(Cc2c[nH]cn2)C1 (stereo not drawn) | -11.2
15 | O=C(Nc1ccccn1)C1CCN(C(=O)COc2ccccc2F)C1 (stereo not drawn) | -24.6
16 | CCn1ccnc1CN1CCN(CC(O)c2ccccc2)CC1 (stereo not drawn) | -7.41
17 | Cc1cc(C)c(CNC(=O)N(C)Cc2sccc2C)c(=O)[nH]1 | -1.77
18 | COc1nn(C)c2c1CCCN(C(=O)c1ccc3c(c1)OCO3)C2 | 13.1
19 | Cc1ccc(OCc2occc2C(=O)N2CC[C@H](CO)[C@@H](O)C2)cc1 | 14.3
20 | COCCNC(=O)[C@H]1CO[C@H]2CCN(Cc3cccs3)C[C@H]2C1 | -108
21 | O=C(C1CN(CC2CC2)CC12CCOCC2)N1CCOCC1 (stereo not drawn) | 6.07
22 | c1ccc(-c2nnc(CNC3CCCN(c4cccnn4)C3)o2)cc1 (stereo not drawn) | -9.45

Row | SMILES | cytotoxicity at 10 µM [%]
23 | CCc1[nH]c2c(CNc3cncc(C(=O)N(C)C)n3)cc(C)cc2c1C | -10.2
24 | Cn1cc(C(=O)NCCC(=O)N2CCCCC2)c(-c2cccnc2)n1 | -5.93
25 | COc1nn(C)c2c1CCCN(C(=O)c1c[nH]cn1)C2 | -100
26 | CCC(C)(C)C(=O)N1CCN(C2=NCC(C)S2)CC1 (stereo not drawn) | -144
27 | CC(C)S(=O)(=O)N1C[C@@H](c2ccccc2)[C@H]2[C@H]1CCCCCN2C | 0.247
28 | Fc1cnc(N2CCC3(COCc4cnc(NCC5CC5)nc43)C2)nc1 (stereo not drawn) | -4.43
29 | Cc1ncsc1CN1CC[C@H](O)[C@@H](n2cnc3c(N)ncnc32)CC1 | -10.8
30 | Cc1ccc(C)c(NC(=O)C(C)N2CCCN(c3nccs3)CC2)c1 (stereo not drawn) | -19.8
31 | COC(=O)c1ccc2c(-c3ccnc(NCCO)n3)c[nH]c2c1 | -12.8
32 | O=C(NCCC1CN(C2CCCC2)CCO1)c1c[nH]c(=O)[nH]c1=O (stereo not drawn) | 0.0436
33 | O=C(COc1cccnc1)N1CCCC(n2cccn2)C1 (stereo not drawn) | -1.92
34 | O=C1CC(c2ccccc2)c2cnn(C3CCCC3)c2N1 (stereo not drawn) | 1.5
35 | CCCc1nc(N(C)Cc2ccco2)c2c(n1)c(C)nn2CC | 16.9
36 | CC(C)CC(=O)N1C[C@@H]2CCN(c3cnccn3)C[C@@H]2C1 | 3.44
37 | CC(CN1CCOCC1)n1cncc1-c1cnn(Cc2ccccc2)c1 (stereo not drawn) | 6.33
38 | Cc1ccc(O)c(C(=O)N2C[C@@H](C(=O)O)[C@H](c3ccccc3)C2)c1 | 0.00559
39 | O=C1CC(c2ncc(-c3ccc4c(c3)OCCO4)[nH]2)CN1C1CCCC1 (stereo not drawn) | 10.8
40 | O=S(=O)(NCc1ccccc1Cn1cncn1)N1CCCCCC1 | 0.512
41 | Cc1csc2c(C3CCCN(C(=O)Cn4cncn4)C3)nc(C)n12 (stereo not drawn) | 5.27
42 | Cc1cc(C2CCCN(Cc3nc(Cc4ccccc4)no3)C2)n[nH]1 (stereo not drawn) | 3.82
43 | CC(=O)N1CCC2(CC1)C(=O)N(C)c1c(F)cccc12 | -11.2
